SIAE primary = blocks human sialic acid acetylesterase; SIAE FP-Rh probe binding, fluorescence polarization; inhibition, % at 9.66 µM; hit rate 0.69% among 370,000;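 active means inhibition above a cutoff: mean of compounds within the control limits plus 3 SD of those, cut at about 17% in these data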;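 further: 0% = plate median of compound wells and 100% = probe without SIAE protein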
PRMT1 inh = PRMT1 (human) inhibition, primary screen; Q99873; recombinant PRMT1, activity-based probe fluorescence polarization; inhibition, % at 2.79 µM; hit rate 1.3% among 370,000;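 active means inhibition above about 21% made by adding two undisclosed values, limit read from the data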
Target sequence (Q99873 whole entry, looked up): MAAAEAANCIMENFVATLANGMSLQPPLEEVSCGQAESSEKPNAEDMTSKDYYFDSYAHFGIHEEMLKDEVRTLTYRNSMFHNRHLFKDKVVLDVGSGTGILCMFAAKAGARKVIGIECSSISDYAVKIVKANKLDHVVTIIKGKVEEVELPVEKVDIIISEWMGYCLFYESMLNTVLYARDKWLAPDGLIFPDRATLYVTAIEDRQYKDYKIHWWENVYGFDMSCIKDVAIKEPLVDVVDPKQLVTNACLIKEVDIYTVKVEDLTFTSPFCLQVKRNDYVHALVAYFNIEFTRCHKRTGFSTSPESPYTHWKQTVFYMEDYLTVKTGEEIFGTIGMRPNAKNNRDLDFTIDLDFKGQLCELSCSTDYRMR
TCR-CD3 inh = inhibitors of human TCR-CD3 interaction; TAMRA-labeled TCR probe fluorescence, biochemical; inhibition, % at 9.4 µM; hit rate 0.37% among 360,000; AID 651800; in the data active means inhibition above about 19%;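 further: recombinant mutant TCR 2C K166C tagged with TAMRA read by polarization; 0% = receptor in buffer alone and 100% = receptor with positive control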
ABHD4 inh = inhibitors of mouse ABHD4; hit rate 0.54% among 370,000; AID 720543; inhibition, % at 8.92 µM; purified mABHD4, FP-Rh probe fluorescence polarization; Q8VD66;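 active means inhibition exceeding the mean over every tested compound plus 3 SD, cut at about 30% in these data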;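 further: 0% = plate median of compound wells and 100% = S159A mutant with DMSO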
Target sequence (Q8VD66 whole entry, looked up): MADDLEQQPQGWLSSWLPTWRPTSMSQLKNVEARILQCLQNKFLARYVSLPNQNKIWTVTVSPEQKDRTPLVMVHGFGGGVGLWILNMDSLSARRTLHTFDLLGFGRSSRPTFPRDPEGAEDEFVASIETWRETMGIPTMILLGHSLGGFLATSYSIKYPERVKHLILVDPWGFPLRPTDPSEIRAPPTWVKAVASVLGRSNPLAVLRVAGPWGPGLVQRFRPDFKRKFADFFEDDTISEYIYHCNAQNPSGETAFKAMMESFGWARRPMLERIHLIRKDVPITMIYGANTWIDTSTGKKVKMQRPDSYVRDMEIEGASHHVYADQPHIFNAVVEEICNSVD
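Test system: mABHD4 protein | Buffer or medium: HEPES pH 7.0 buffer, 150 mM NaCl, 0.01% Pluronic F-127 | Probe or stimulus: FP-Rh fluorescent activity-based probe, added after compound pre-incubation | Timing: Pre-incubation 45 min, probe exposure 60 min, at 25 °C | Technique: Fluorescence polarization, excitation 525 nm, emission 598 nm, BODIPY TMR filters | Repeats: Single well per compound (singlicate)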
HTRA1 inhibitor = HTRA1 (human) protease inhibition. recombinant HTRA1, FP-rhodamine activity-based probe, fluorescence polarization. AID 504803. hit rate 0.5% among 340,000. inhibition, % at 5.96 µM; in the data active means inhibition above about 36%;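 further: 0% = enzyme with DMSO and 100% = wells lacking enzyme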
rCAG binder = molecules binding r(CAG) RNA repeats; r(CAG) RNA repeat, TO-PRO-1 dye displacement fluorescence; inhibition, % at 3 µM; hit rate 1.3% among 370,000;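 active means inhibition above the plate cutoff, the mean of all test compounds on that plate plus 3 SD, cut at about 35% in these data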;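 further: 0% = DMSO alone and 100% = 100 µM mitoxantrone as full dye displacement; higher means more dye released from RNA so lower well fluorescence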
rCAG binder conf = r(CAG) RNA repeat binding, confirmation. TO-PRO-1 dye displacement fluorescence. inhibition, % at 3 µM. shares compounds with rCAG binder. hit rate 70% among 4,300;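 active means inhibition above a per-plate cutoff, the mean inhibition of sample wells plus 3 SD, cut at about 35% in these data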;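 further: loss of TO-PRO-1 fluorescence as compound displaces dye from 1x1 AA loop RNA; 0% = DMSO only wells and 100% = 100 µM mitoxantrone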
dCAG dye counter = counter-screen for rCAG RNA binders: DNA CAG dye complex inhibitors; shares compounds with rCAG binder; d(CAG) DNA oligo TO-PRO-1 dye displacement, fluorescence; inhibition, % at 3 µM; hit rate 94% among 4,300; AID 652068;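 active means inhibition above its plate's cutoff, the mean test-well inhibition plus 3 SD, cut at about 4.8% in these data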;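 further: 0% = DNA dye mix with DMSO and 100% = 100 µM mitoxantrone; hits displace the dye from DNA and so lower well fluorescence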
dCAG dye DR = disrupts DNA CAG TO-PRO-1 complex in dose response. shares compounds with rCAG binder. DNA CAG/GTC duplex TO-PRO-1 dye displacement fluorescence. IC50, µM. hit rate 20% among 250. AID 686960; in the data active means IC50 below about 10 µM
* hit, by the source's call; i = inactive; / = not tested or not shown. A selection: hits, their analogues and other compounds. The true share with any hit is near 3.5%.

SMILES | SIAE primary | PRMT1 inh | TCR-CD3 inh | ABHD4 inh | HTRA1 inhibitor | rCAG binder | rCAG binder conf | dCAG dye counter | others
O=C(NCCO)c1ccc(Cl)c(Cl)c1 | 4 | 0 | -4 | 2 | 12 | -2 | / | /
CCC(C)NS(=O)(=O)c1ccc2[nH]c(=O)oc2c1 (stereo unspecified) | 2 | -2 | / | -2 | / | 1 | / | /
CCc1ccc(/C=C/C(=O)C2C(=O)c3ccccc3C2=O)cc1 | -13 | 0 | 6 | -29 | -11 | 64* | 79* | 39*
Cc1cc(Nc2ccc(Br)cc2)nc(-c2ccccc2O)n1 | -25 | -5 | -9 | -15 | -12 | 38* | 16 | 4
CN(Cc1ccccc1)C(=O)OCc1cn(Cc2cc(F)ccc2F)nn1 | -3 | 1 | / | -1 | / | -1 | / | /
Cc1cc(NS(=O)(=O)c2ccc(NC(=O)CSc3nnc(-c4ccccn4)n3-c3ccccc3)cc2)nc(C)n1 | -2 | 3 | / | 4 | / | 22 | / | /
Cc1ccc(CNC(=O)c2ccc3c(=O)n(CC4CCCO4)c(=S)[nH]c3c2)cc1 (stereo unspecified) | 5 | 0 | 6 | -3 | -3 | 0 | / | /
COCCn1c(=O)sc2ccccc2c1=O | 2 | 0 | 4 | 0 | 7 | -1 | / | /
Cc1ccc(NC(=O)CCS(=O)(=O)c2ccccc2)c(C)c1 | 7 | 3 | / | 0 | / | 4 | / | /
N#Cc1c(-c2ccccc2)cc(-c2cccs2)nc1SCC(=O)O | -6 | 4 | 3 | -5 | -30 | 50* | 41* | 17*
O=C(CSc1nnc(-c2cnccn2)n1-c1ccccc1)c1ccccc1Br | 4 | -1 | / | -3 | / | 8 | / | /
Cc1ccc(-c2nc(-c3ccc(Cl)cc3)sc2CC(=O)O)c(C)c1 | 0 | 0 | 2 | -5 | -20 | 45* | 30 | 8.7*
N#Cc1c(NC(=O)CSc2ncnc3sccc23)oc(-c2ccco2)c1-c1ccco1 | 1 | 20 | 1 | 7 | -1 | 44* | 55* | 24* | dCAG dye DR=i
CCCCOCCCNC(=O)C[C@@H]1C(=O)N2CCCC3=C2[C@@]1(C(=O)OC)CCCC3 | 2 | -4 | / | 0 | / | -3 | / | /
CCC(Sc1nc2ccsc2c(=O)n1Cc1ccc(C(=O)O)cc1)C(=O)Nc1ccc(Cl)cc1 (stereo unspecified) | -10 | 5 | -3 | 17 | -52 | 72* | 70* | 34* | dCAG dye DR=i
Cc1ccc(S(=O)(=O)Oc2ccc(/C=N/N=C3/NC(=O)C(CC(=O)O)S3)cc2)cc1[N+](=O)[O-] (stereo unspecified) | -2 | 1 | 18 | 3 | -7 | 41* | 29 | 8.5*
CCOc1cc(C(=O)NC(=S)Nc2ccc(Cl)c(C(=O)O)c2)cc(OCC)c1OCC | -9 | 0 | 1 | -18 | -2 | 41* | 28 | 5.6*
O=C1CC(Nc2ccccc2)C(=O)N1c1ccc(N2CCOCC2)cc1 (stereo unspecified) | 4 | 2 | -2 | 0 | 4 | 1 | / | /
O=C(Nc1ccccc1Cl)c1cccs1 | -2 | 0 | 4 | -4 | 3 | -4 | / | /
O=C(C=Cc1ccco1)c1ccc2ccccc2c1 | 3 | 17 | -5 | 7 | -32 | 38* | 16 | 10*
CC1(C)CC[C@]2(C(=O)O[C@@H]3OC(CO)[C@@H](O)[C@H](O)[C@H]3O)CC[C@]3(C)C(=CCC4[C@@]5(C)CC[C@H](O[C@@H]6OC(C(=O)O)[C@@H](O)[C@H](O)[C@H]6O)C(C)(C)C5CC[C@]43C)[C@@H]2C1 (stereo partly specified) | 1 | 3 | 0 | -3 | -12 | 46* | 45* | 12* | dCAG dye DR=>30
S=c1[nH]nc(-c2cc(-c3ccccc3)n[nH]2)n1/N=C/c1c(Cl)cccc1Cl | -16 | 6 | -2 | 8 | -10 | 43* | 68* | 29*
Cc1ccc(C)c(N2CCN(C(=O)Cc3c(C(=O)O)[nH]c4ccc(Cl)cc34)CC2)c1 | -1 | 1 | -4 | 3 | -15 | 57* | 64* | 25*
COC(=O)c1[nH]c2ccc(C)cc2c1NC(=O)CN1CCN(c2ccccc2)CC1 | 13 | -2 | 10 | 5 | -4 | -7 | / | /
CSc1ccc(/C=C(\C(=O)O)c2ccc(S(=O)(=O)N3CCCCC3)s2)cc1 | -8 | 3 | -3 | 2 | -18 | 59* | 55* | 20*
SMILES | SIAE primary | PRMT1 inh | TCR-CD3 inh | ABHD4 inh | HTRA1 inhibitor | rCAG binder | rCAG binder conf | dCAG dye counter | others
Oc1ccc(C2Nc3cccc4cccc(c34)N2)c(O)c1 | 20* | 1 | 2 | -5 | 42* | 75* | 64* | 44*
Cc1ccc(-n2c(COc3ccccc3)nnc2SCC(=O)Nc2ccc3c(c2)OCO3)cc1 | -3 | -1 | / | -8 | / | 3 | / | /
COc1cc(/C=C2\SC(=O)NC2=O)ccc1Oc1ccc([N+](=O)[O-])cc1[N+](=O)[O-] | -17 | 1 | 6 | -18 | -9 | 52* | 72* | 33* | dCAG dye DR=i
c1ccc(Cn2ccc3ccc(-c4ccc5ccn(Cc6ccc7ccccc7c6)c5c4)cc32)cc1 | -1 | 2 | / | 8 | / | 21 | / | /
CC(C)Oc1ccc(C(=O)NC(=S)Nc2ccc(Cl)c(C(=O)O)c2)cc1 | 1 | -3 | -5 | -2 | -5 | 3 | / | /
Cc1noc(NS(=O)(=O)c2ccc(NC(=O)CCN3C(=O)c4ccccc4C3=O)cc2)c1C | -1 | 1 | 1 | 1 | 5 | 14 | / | /
COc1cccc(/C=N\N2CCN(c3ccc(C)cc3)CC2)c1O | -1 | -1 | / | 2 | / | 1 | / | /
O=C(CN1C(=O)C2CC=CCC2C1=O)Nc1ccc(Br)cc1 (stereo unspecified) | 4 | 3 | 4 | 0 | -1 | -1 | / | /
COc1cc(/C=N/NS(=O)(=O)c2ccc3ccccc3c2)ccc1OCc1ccc(C(=O)O)cc1 | -9 | 5 | -1 | -4 | -13 | 48* | 40* | 11*
O=C(O)CC/C(=N\Nc1ccc(S(=O)(=O)N2CCOCC2)cc1[N+](=O)[O-])c1cccs1 | -1 | -2 | 1 | 20 | 2 | 56* | 59* | 23*
CC(C)S(=O)(=O)C1=NSC2=NC(=O)/C(=C\c3ccc(-c4ccccc4)o3)C(=N)N21 | -28 | 1 | 4 | -14 | -32 | 38* | 87* | 66*
c1ccc(CN(Cc2ccccc2)c2nn[nH]n2)cc1 | 5 | -1 | 3 | 6 | -7 | 5 | / | /

Bioassay records: PubChem, The Scripps Research Institute Molecular Screening Center
